Measured values taken from ChEMBL document CHEMBL4325922, “Restoring Let-7 microRNA Biogenesis Using a Small-Molecule Inhibitor of the Protein-RNA Interaction” (ACS Med Chem Lett, 2018).
Activity calls are given as the source filed them. The rule behind the calls is not given here.

Key:
[1] = target: Endoribonuclease Dicer (Homo sapiens) (UniProt Q9UPY3); experiment: Inhibition of recombinant FLAG-tagged human dicer expressed in HEK293 cells assessed as reduction in pre-let-7g microRNA maturation at 5 to 10 uM after 40 mins by SYBR green2 dye based fluorescence assay; type: cell-based
Sequence of Endoribonuclease Dicer (Homo sapiens) (Q9UPY3 whole entry): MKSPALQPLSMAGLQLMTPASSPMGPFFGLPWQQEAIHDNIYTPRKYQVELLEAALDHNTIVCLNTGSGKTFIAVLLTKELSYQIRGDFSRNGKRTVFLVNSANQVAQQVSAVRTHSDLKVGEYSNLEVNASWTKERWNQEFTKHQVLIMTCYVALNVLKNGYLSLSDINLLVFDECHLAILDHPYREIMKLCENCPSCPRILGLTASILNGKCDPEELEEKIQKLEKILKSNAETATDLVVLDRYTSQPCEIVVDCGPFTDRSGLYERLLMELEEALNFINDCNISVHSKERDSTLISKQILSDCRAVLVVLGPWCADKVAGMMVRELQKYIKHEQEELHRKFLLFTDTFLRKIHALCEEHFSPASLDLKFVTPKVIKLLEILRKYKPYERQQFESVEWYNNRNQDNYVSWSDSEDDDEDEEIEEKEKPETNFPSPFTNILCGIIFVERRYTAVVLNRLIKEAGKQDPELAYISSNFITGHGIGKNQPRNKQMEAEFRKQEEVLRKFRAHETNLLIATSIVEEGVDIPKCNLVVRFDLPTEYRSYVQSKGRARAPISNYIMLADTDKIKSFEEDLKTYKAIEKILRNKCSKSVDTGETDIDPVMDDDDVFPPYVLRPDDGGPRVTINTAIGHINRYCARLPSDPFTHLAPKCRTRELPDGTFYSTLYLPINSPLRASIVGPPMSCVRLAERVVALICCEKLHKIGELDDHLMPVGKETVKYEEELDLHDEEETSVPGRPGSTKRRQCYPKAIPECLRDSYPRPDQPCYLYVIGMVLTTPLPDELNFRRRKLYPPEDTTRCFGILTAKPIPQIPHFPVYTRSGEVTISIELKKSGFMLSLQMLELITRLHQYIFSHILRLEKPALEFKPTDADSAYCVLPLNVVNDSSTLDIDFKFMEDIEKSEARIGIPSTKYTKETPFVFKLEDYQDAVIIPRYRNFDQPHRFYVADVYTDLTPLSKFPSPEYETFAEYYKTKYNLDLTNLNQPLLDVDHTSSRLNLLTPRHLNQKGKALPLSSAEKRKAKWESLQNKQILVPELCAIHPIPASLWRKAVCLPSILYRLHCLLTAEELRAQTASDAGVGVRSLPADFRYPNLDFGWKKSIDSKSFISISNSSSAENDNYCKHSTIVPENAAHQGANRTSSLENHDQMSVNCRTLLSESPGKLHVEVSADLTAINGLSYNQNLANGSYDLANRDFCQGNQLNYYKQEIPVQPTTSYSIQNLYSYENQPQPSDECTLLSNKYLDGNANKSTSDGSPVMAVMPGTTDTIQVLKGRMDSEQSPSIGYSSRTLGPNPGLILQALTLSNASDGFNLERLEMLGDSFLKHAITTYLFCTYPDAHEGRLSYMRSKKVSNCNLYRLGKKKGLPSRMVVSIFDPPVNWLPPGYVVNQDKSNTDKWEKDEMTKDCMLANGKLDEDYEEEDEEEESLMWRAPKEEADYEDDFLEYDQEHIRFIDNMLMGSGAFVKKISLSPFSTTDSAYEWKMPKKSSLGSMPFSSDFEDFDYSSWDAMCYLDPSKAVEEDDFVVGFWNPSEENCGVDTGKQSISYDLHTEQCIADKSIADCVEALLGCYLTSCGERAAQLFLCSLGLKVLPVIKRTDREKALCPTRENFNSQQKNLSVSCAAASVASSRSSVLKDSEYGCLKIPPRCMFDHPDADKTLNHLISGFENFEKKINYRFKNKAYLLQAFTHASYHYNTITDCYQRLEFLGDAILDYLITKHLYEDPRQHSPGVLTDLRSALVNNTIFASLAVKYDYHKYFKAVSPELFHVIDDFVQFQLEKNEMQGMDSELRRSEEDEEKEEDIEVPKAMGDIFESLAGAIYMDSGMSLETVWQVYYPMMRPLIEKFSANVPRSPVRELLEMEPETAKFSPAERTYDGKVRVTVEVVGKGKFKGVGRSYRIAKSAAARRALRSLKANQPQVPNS

[2] = target: T1, Protein lin-28 homolog A/B (Homo sapiens) (UniProt Q6ZN17+Q9H9Z2); experiment: Inhibition of Lin28a/Lin28b in human JAR cells assessed as increase in mature let-7b level after 20 hrs by TRIzol dye based qRT-PCR analysis; type: cell-based
T1 sequence (Q6ZN17 whole entry, looked up, one chain of several): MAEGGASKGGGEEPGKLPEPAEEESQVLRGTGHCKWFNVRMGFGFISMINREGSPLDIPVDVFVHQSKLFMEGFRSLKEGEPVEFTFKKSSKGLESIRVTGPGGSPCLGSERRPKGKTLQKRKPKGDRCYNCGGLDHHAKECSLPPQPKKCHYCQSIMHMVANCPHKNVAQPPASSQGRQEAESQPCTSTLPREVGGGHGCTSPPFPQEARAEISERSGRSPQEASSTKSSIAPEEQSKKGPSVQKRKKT
In short: (§1)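 JAR cells (express Lin28a and Lin28b) exposed to compound for 20 h; miRNA levels quantified with U6 snRNA as endogenous control; three or more biological replicates, standard deviation, paired two-tailed t test.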

[3] = target: T1, Protein lin-28 homolog A/B (Homo sapiens); experiment: Inhibition of Lin28a/Lin28b in human JAR cells assessed as increase in mature let-7g level after 20 hrs by TRIzol dye based qRT-PCR analysis; type: cell-based; in short: as §1
[4] = system: PA-1; experiment: Increase in mature let-7i level in Lin28a CRISPR-Cas9 knockout human PA1 cells at 10 uM after 20 hrs by qRT-PCR analysis; type: functional, cell-based
In short: (§2)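 PA-1 cells with Lin28a fully knocked out by CRISPR/Cas9 editing (clonal lines) treated for 20 h; let-7 levels normalized to U6 snRNA; 2 technical replicates.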

[5] = target: T1, Protein lin-28 homolog A/B (Homo sapiens); experiment: Inhibition of Lin28a/Lin28b in human paclitaxel-resistant JAR cells assessed as reduction in IMP1 expression at 10 uM measured after 24 hrs by Western blot analysis
[6] = target: T2, Protein lin-28 homolog A (Homo sapiens) (UniProt Q9H9Z2); experiment: Inhibition of biotinylated-preE-let-7g binding to Lin28a in human JAR cells by pull down assay; type: cell-based
T2 sequence (whole entry): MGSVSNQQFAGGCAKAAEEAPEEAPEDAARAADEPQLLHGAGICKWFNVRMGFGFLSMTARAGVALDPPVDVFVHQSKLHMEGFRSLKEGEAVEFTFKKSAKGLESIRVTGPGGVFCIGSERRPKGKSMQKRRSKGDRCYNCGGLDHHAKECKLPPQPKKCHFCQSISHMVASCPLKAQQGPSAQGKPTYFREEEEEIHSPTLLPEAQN
In short: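 5′-Biotinylated preE-let-7g is immobilized on streptavidin beads and incubated with proteome from JAR human choriocarcinoma cells, which express Lin28a and Lin28b. Test compound is present during binding, and target engagement is judged by the proteins pulled down.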

[7] = system: JAR; experiment: Cytotoxicity against human JAR cells after 24 hrs by WST assay; type: functional, cell-based
[8] = system: PA-1; experiment: Cytotoxicity against human PA1 cells after 24 hrs by WST assay; type: functional, cell-based
[9] = target: T1, Protein lin-28 homolog A/B (Homo sapiens); experiment: Inhibition of Lin28a/Lin28b in human JAR cells assessed as reduction in HMGA2 expression after 20 hrs by dual-luciferase reporter gene assay
[10] = system: JAR; experiment: Inhibition of sphere formation in human JAR cells at 10 uM after 24 hrs by WST assay; type: functional, cell-based
In short: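 JAR cells are pretreated with compound for 24 h, dissociated to single cells, and equal numbers of viable cells are cultured in sphere-forming media for 12 days. Sphere formation is quantified by WST assay. Three biological replicates, standard deviation, paired two-tailed t test.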

[11] = system: PA-1; experiment: Increase in mature let-7d level in Lin28a CRISPR-Cas9 knockout human PA1 cells at 10 uM after 20 hrs by qRT-PCR analysis; type: functional, cell-based; in short: as §2
[12] = system: JAR; experiment: Increase in mature let-7g level in Lin28a/b knockdown human JAR cells at 10 uM after 20 hrs by qRT-PCR analysis; type: functional, cell-based
In short: (§3)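 Lin28 knocked-down JAR cells treated for 20 h; let-7 levels measured against U6 snRNA endogenous control; 2 biological replicates.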

[13] = target: T2, Protein lin-28 homolog A (Homo sapiens); experiment: Inhibition of Lin28a in human PA1 cells assessed as reduction in IMP1 expression at 10 uM after 24 hrs by Western blot analysis; type: cell-based
In short: (§4)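 Endogenous let-7 target proteins (HMGA2, IMP1, Ras, Lin28a) detected by Western blot in JAR or PA-1 cells after 24 h compound treatment.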

[14] = target: T2, Protein lin-28 homolog A (Homo sapiens); experiment: Inhibition of Lin28a in human PA1 cells assessed as reduction in Lin28 expression at 10 uM after 24 hrs by Western blot analysis; type: cell-based; in short: as §4
[15] = target: T2, Protein lin-28 homolog A (Homo sapiens); experiment: Inhibition of Lin28a in human PA1 cells assessed as reduction in HMGA2 expression at 10 uM after 24 hrs by Western blot analysis; type: cell-based; in short: as §4
[16] = target: T1, Protein lin-28 homolog A/B (Homo sapiens); experiment: Inhibition of Lin28a/Lin28b in human MCF7 cells assessed as reduction in Ras expression at 10 uM after 24 hrs by Western blot analysis; type: cell-based
[17] = system: JAR; experiment: Increase in mature let-7d level in Lin28a/b knockdown human JAR cells at 10 uM after 20 hrs by qRT-PCR analysis; type: functional, cell-based; in short: as §3
[18] = target: T1, Protein lin-28 homolog A/B (Homo sapiens); experiment: Inhibition of Lin28a/Lin28b in human JAR cells assessed as reduction in HMGA2 expression at 5 to 10 uM after 24 hrs by Western blot analysis; type: cell-based; in short: as §4
[19] = target: T2, Protein lin-28 homolog A (Homo sapiens); experiment: Inhibition of Lin28a in human PA1 cells assessed as increase in mature let-7d level at 10 uM after 20 hrs by TRIzol dye based qRT-PCR analysis; type: cell-based
In short: (§5)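 PA-1 ovarian teratocarcinoma cells (express Lin28a) treated for 20 h; let-7 quantified relative to U6 snRNA; 4 biological replicates, standard deviation, paired two-tailed t test.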

[20] = system: PA-1; experiment: Increase in mature let-7g level in Lin28a CRISPR-Cas9 knockout human PA1 cells at 10 uM after 20 hrs by qRT-PCR analysis; type: functional, cell-based; in short: as §2
[21] = target: T1, Protein lin-28 homolog A/B (Homo sapiens); experiment: Inhibition of Lin28a/Lin28b in human JAR cells assessed as reduction in Lin28a expression at 5 to 10 uM after 24 hrs by Western blot analysis; type: cell-based; in short: as §4
[22] = target: T1, Protein lin-28 homolog A/B (Homo sapiens); experiment: Inhibition of Lin28a/Lin28b in human JAR cells assessed as increase in mature let-7d level after 20 hrs by TRIzol dye based qRT-PCR analysis; type: cell-based; in short: as §1
[23] = target: T1, Protein lin-28 homolog A/B (Homo sapiens); experiment: Inhibition of Lin28a/Lin28b in human JAR cells assessed as reduction in IMP1 expression at 5 to 10 uM after 24 hrs by Western blot analysis; type: cell-based; in short: as §4
[24] = system: JAR; experiment: Inhibition of sphere formation in human JAR cells at 10 uM after 24 hrs by bright-field microscopic analysis; type: functional, cell-based
In short: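 JAR cells are pretreated with compound for 24 h, then dissociated to single cells. Equal numbers of viable cells are grown for 12 days in sphere-forming media. The degree of sphere formation is assessed under a microscope.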

[25] = target: T2, Protein lin-28 homolog A (Homo sapiens); experiment: Inhibition of Lin28a in human PA1 cells assessed as increase in mature let-7i level at 10 uM after 20 hrs by TRIzol dye based qRT-PCR analysis; type: cell-based; in short: as §5
[26] = Cytotoxicity against mouse C8-D1A cells at 10 uM after 24 hrs by WST assay; type: cell-based
[27] = target: T1, Protein lin-28 homolog A/B (Homo sapiens); experiment: Inhibition of Lin28a/Lin28b in human MCF7 cells assessed as reduction in HMGA2 expression at 10 uM after 24 hrs by Western blot analysis; type: cell-based

For `NC(=O)c1c(Nc2ccc(Cl)cc2Cl)[nH]c2c(Cl)ccc(Cl)c2c1=O`, which inhibition [1] is on record?
Its inhibition is “inactive”.

What about the inhibition [2] of the same compound?
Its inhibition is “Dose-dependent effect”.

What about the inhibition [3] of the same compound?
Its inhibition is “Dose-dependent effect”.

And the Activity [4]?
Its Activity is “inactive”.

What about the inhibition [5] of the same compound?
Its inhibition is “Active”.

And the inhibition [6]?
Its inhibition is “Dose-dependent effect”.

What about the Activity [7] of the same compound?
The Activity was “Active”.

And the Activity [8]?
Its Activity is “Active”.

What about the inhibition [9] of the same compound?
The inhibition was “Dose-dependent effect”.

And the inhibition [10]?
Its inhibition is “Active”.

What about the Activity [11] of the same compound?
Its Activity is “inactive”.

And the Activity [12]?
Its Activity is “inactive”.

And the inhibition [13]?
The inhibition was “Active”.

What about the inhibition [14] of the same compound?
Its inhibition is “Active”.

What about the inhibition [15] of the same compound?
Its inhibition is “Active”.

What about the inhibition [16] of the same compound?
The inhibition was “inactive”.

What about the Activity [17] of the same compound?
The Activity was “inactive”.

And the inhibition [18]?
Its inhibition is “Active”.

And the inhibition [19]?
The inhibition was “Active”.

And the Activity [20]?
The Activity was “inactive”.

And the inhibition [21]?
The inhibition was “Active”.

And the inhibition [22]?
Its inhibition is “Dose-dependent effect”.

What about the inhibition [23] of the same compound?
The inhibition was “Active”.

What about the inhibition [24] of the same compound?
The inhibition was “Active”.

What about the inhibition [25] of the same compound?
Its inhibition is “Active”.

What about the Activity [26] of the same compound?
Its Activity is “Toxic”.

And the inhibition [27]?
The inhibition was “inactive”.
